How the values were obtained:
Type in all cases: in vivo, mouse
WT and Gipr−/− mice = test: intraperitoneal glucose tolerance test in WT and Gipr−/− mice
obese high-fat-fed mice = test: body weight and food intake in obese high-fat-fed mice
[1] = system: brain neuronal activity (cFos); test: whole-brain cFos analysis; details: 120 min
Procedure, shortened: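 Chow-fed male C57BL/6J mice were acclimated with daily s.c. PBS for 4 days. On day 5 they received s.c. GIPR agonist (10 nmol/kg), PYY analog (100 nmol/kg), GDF15 (2 nmol/kg) or combinations. Mice were formalin-perfused 120 min post-dose, and brains were iDISCO+-cleared, cFos-immunostained (rabbit, 1:200), light-sheet imaged and registered. Counts came from voxel-based statistics within PBN_D/PBN_V hotspots defined by averaged PYY- and GDF15-group signal. Vehicle n = 8.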

[2] = agent alone, dosed once daily, 72-h dosing period, n = 6 per group

Molecule	blood glucose in intraperitoneal glucose tolerance test (WT and Gipr−/− mice)	weight loss in combination with the LAPYY analog (obese high-fat-fed mice; LAGIPRA 10 nmol/kg plus LAPYY analog, once daily)	body weight (obese high-fat-fed mice; [2])	food intake (obese high-fat-fed mice; [2])	number of cFos+ cells in the BST [1]	number of cFos+ cells in the NTS and DMX [1]	brain regions with decreased cFos expression ([1]; GDF15 2 nmol/kg s.c., vs vehicle, n = 8)	brain regions with increased cFos expression ([1]; GIPRA 10, PYY 100, GDF15 2 nmol/kg s.c., vs vehicle, n = 8)
LAGIPRA	lowering blood glucose	only delivered greater weight loss in combination with a low dose of the LAPYY analog	reduced	reduced	–	–	–	–
GDF15: recombinant human GDF15, cytokine used as aversive agent (protein, UniProt Q99988 195-308, looked up) Growth/differentiation factor …: ARARNGDHCPLGPGRCCRLHTVRASLEDLGWADWVLSPREVQVTMCIGACPSQFRAANMHAQIKTSLHRLKPDTVPAPCCVPASYNPMVLIQKTDTGVSLQTYDDLLAKDCHCI	–	–	–	–	increased numbers	increased number	decreased cFos expression in nine regions	increased cFos expression in seven brain areas

— publication PMC9233244 (Diabetes, 2022)
